Results taken from ChEMBL document CHEMBL5316305, “An Empirical Quantitative Structure-Activity Relationship Equation Assists the Discovery of High-Affinity Phosphodiesterase 4D Inhibitors as Leads to PET Radioligands” (J Med Chem, 2023).

Columns and labels:
[1] = Inhibition of PDE4D7 S129D mutant (unknown origin) preincubated for 5 to 10 mins followed by substrate addition and measured for 10 mins by coupled enzyme based fluorescence analysis; design: species or system Homo sapiens
Method in brief: (§1)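 Mutationally activated dimeric enzymes: PDE4D7-S129D (PDE4D*) and PDE4B1-S133D (PDE4B*). A real-time coupled enzyme assay measured inhibition instead of a fluorescein-labeled cAMP substrate, because the label prevents UCR2 closure. PDE4B* was used to assess subtype selectivity. The method otherwise followed earlier work.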

[2] = biological target: T1, 3',5'-cyclic-AMP phosphodiesterase 4B (Homo sapiens, UniProt Q07343, S133D); assay: Inhibition of PDE4B1 S133D mutant (unknown origin) preincubated for 5 to 10 mins followed by substrate addition and measured for 10 mins by coupled enzyme based fluorescence analysis; method in brief: as §1
[3] = Selectivity index, ratio of IC50 for PDE4B1 S133D mutant (unknown origin) to IC50 for PDE4D7 S129D mutant (unknown origin)
Method in brief: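 B/D ratio is the IC50 against PDE4B1-S133D (PDE4B*) divided by the IC50 against PDE4D7-S129D (PDE4D*). Both IC50s come from the real-time coupled enzyme assay on the mutationally activated dimeric enzymes.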

[4] = biological target: T1, 3',5'-cyclic-AMP phosphodiesterase 4B; assay: Inhibition of human PDE4B1 S133D mutant by coupled enzyme based fluorescence analysis; method in brief: as §1
[5] = Inhibition of human PDE4D7 S129D mutant by coupled enzyme based fluorescence analysis
Homo sapiens = species: Homo sapiens; assay: Selectivity index, ratio of IC50 for human PDE4B1 S133D mutant to IC50 for human PDE4D7 S129D mutant

T1 sequence (Q07343 whole entry S133D): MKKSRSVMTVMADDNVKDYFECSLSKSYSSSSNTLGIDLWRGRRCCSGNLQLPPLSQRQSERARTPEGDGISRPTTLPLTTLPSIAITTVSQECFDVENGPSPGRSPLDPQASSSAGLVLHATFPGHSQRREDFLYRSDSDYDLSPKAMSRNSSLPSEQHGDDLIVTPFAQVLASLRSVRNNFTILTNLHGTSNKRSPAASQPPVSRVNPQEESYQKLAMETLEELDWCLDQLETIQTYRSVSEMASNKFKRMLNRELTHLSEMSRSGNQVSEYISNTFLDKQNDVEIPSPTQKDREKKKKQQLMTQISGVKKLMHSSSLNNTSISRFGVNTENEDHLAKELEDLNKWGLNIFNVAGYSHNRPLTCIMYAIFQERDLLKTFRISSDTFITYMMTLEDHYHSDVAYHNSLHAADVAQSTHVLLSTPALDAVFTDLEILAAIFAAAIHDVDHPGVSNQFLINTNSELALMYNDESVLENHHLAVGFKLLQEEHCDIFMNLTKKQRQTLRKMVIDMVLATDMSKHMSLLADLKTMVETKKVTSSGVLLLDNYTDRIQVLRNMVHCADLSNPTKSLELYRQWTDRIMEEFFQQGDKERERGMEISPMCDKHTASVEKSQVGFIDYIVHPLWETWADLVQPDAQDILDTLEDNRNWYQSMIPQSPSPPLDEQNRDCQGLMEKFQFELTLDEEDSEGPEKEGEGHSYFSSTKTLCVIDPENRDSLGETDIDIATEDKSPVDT

Row | Structure (SMILES) | IC50 [1] | IC50 [2] | Ratio IC50 [3] | IC50 [4] | IC50 [5] | Ratio IC50 (Homo sapiens) | logIC50 [1]
1 | COc1ccc(Cc2cn[nH]c2)nc1-c1cccc(OC(F)F)c1 | 0.0014 µM | 1.07 µM | 793 |  |  |  | 
2 | COc1cccc(-c2nc(Cn3cccn3)ccc2OC(F)F)c1 | 0.281 µM | 1.06 µM | 4 |  |  |  | 
3 | COc1cccc(-c2nc(Oc3cn[nH]c3)ccc2OC(F)F)c1 | 0.281 µM | > 10 µM |  |  |  |  | 
4 | COc1ccc(Oc2cn[nH]c2)nc1-c1cccc(C(F)(F)F)c1 | 3.54 µM | 3.24 µM | 0.92 |  |  |  | 
5 | COc1ccc(Cc2cn[nH]c2)nc1-c1cccc([N+](=O)[O-])c1 |  |  |  | 0.28 µM |  |  | 
6 | COc1ccc(Cc2cnn(C)c2)nc1-c1cccc(Cl)c1 |  |  |  | 0.858 µM | 0.0005 µM | 1670 | 
7 | COc1ccc(Cn2ccnc2)nc1-c1cccc(OC(F)F)c1 | 0.00106 µM | 0.593 µM | 559 |  |  |  | 
8 | Fc1cccc(-c2nc(Cc3cn[nH]c3)ccc2OC(F)F)c1 | 0.0076 µM | 1.07 µM | 141 |  |  |  | 
9 | COc1cccc(-c2nc(Cn3cnnn3)ccc2OC(F)F)c1 | 0.023 µM | 0.646 µM | 28 |  |  |  | 
10 | COc1cccc(-c2nc(Cc3ccc(CCO)cc3)ccc2OC(F)F)c1 | 0.0069 µM | 4 µM | 581 |  |  |  | 
11 | COc1cccc(-c2nc(Cc3cn[nH]c3)ccc2OC)c1 | 0.013 µM | 2.13 µM | 165 |  |  |  | 1.11 log(nM)
12 | FC(F)Oc1cccc(-c2nc(Cn3ccnc3)ccc2OCc2ccccc2)c1 | 0.174 µM | > 10 µM |  |  |  |  | 
13 | COc1ccc(Cc2ccc(CCCO)cc2)nc1-c1cccc(OC(F)F)c1 | 0.016 µM | > 10 µM |  |  |  |  | 
14 | COc1ccc(Cc2ccncc2)nc1-c1cccc(Cl)c1 |  |  |  | 0.72 µM |  |  | 
15 | Fc1cccc(-c2nc(Cn3ccnc3)ccc2OC(F)F)c1 | 0.0037 µM | 0.198 µM | 54 |  |  |  | 0.57 log(nM)
16 | O=[N+]([O-])c1cccc(-c2nc(Cn3ccnc3)ccc2OC(F)F)c1 | 0.0003 µM | 0.081 µM | 270 |  |  |  | 
17 | COc1cccc(-c2nc(Cc3cnn(C)c3)ccc2OC(F)F)c1 | 0.0035 µM | 0.853 µM | 244 |  |  |  | 
18 | COc1cccc(-c2nc(Cc3ccncc3)ccc2OC(F)F)c1 | 0.0039 µM | 0.621 µM | 159 |  |  |  | 
19 | COc1ccc(Cn2cccn2)nc1-c1cccc(C(F)(F)F)c1 | > 10 µM | > 10 µM |  |  |  |  | 
20 | COc1ccc(Nc2cn[nH]c2)nc1-c1cccc(F)c1 | 0.529 µM | 2.53 µM | 5 |  |  |  | 
21 | COc1cccc(-c2nc(COc3cn[nH]c3)ccc2OC(F)F)c1 | 0.372 µM | > 10 µM |  |  |  |  | 

Row | Structure (SMILES) | IC50 [1] | IC50 [2] | Ratio IC50 [3] | IC50 [4] | IC50 [5] | Ratio IC50 (Homo sapiens) | logIC50 [1]
22 | COc1ccc(Nc2cn[nH]c2)nc1-c1cccc(OC(F)F)c1 | 0.188 µM | 2.5 µM | 13 |  |  |  | 
23 | COc1ccc(Cn2cccn2)nc1-c1cccc(Cl)c1 | 1.15 µM | 9.17 µM | 8 |  |  |  | 
24 | COc1cccc(-c2nc(Cc3cccnc3)ccc2OC(F)F)c1 | 0.0123 µM | 0.764 µM | 62 |  |  |  | 
25 | COc1ccc(Cc2ccncc2)nc1-c1cccc(OC(F)F)c1 | 0.0018 µM | 0.665 µM | 364 |  |  |  | 0.26 log(nM)
26 | FC(F)Oc1cccc(-c2nc(Cc3cn[nH]c3)ccc2OCc2ccccc2)c1 | 0.164 µM | > 10 µM |  |  |  |  | 
27 | FC(F)Oc1ccc(Cc2ccncc2)nc1-c1cccc(OCc2ccccc2)c1 | 0.171 µM | 0.143 µM | 0.84 |  |  |  | 
28 | COc1cccc(-c2nc(Cn3cnc(C(F)(F)F)n3)ccc2OC(F)F)c1 | 0.743 µM | > 10 µM |  |  |  |  | 
29 | COc1ccc(Cn2cnnn2)nc1-c1cccc(OC(F)F)c1 | 0.016 µM | 1.26 µM | 81 |  |  |  | 
30 | COc1ccc(Nc2cn[nH]c2)nc1-c1cccc(C(F)(F)F)c1 | 4.31 µM | > 10 µM |  |  |  |  | 
31 | COc1ccc(Cc2cn[nH]c2)nc1-c1cccc(C(F)(F)F)c1 | 0.186 µM | 7.85 µM | 42 |  |  |  | 
32 | COc1ccc(Cn2cncn2)nc1-c1cccc(OC(F)F)c1 | 0.015 µM | > 10 µM |  |  |  |  | 
33 | COc1cccc(-c2nc(Cc3cn[nH]c3)ccc2OC(F)F)c1 | 0.0027 µM | 0.521 µM | 193 |  |  |  | 
34 | COc1ccc(Cc2cn[nH]c2)nc1-c1cccc(F)c1 | 0.0238 µM | 0.995 µM | 42 |  |  |  | 
35 | COc1cccc(-c2nc(Cn3ccnc3)ccc2OC(F)F)c1 | 0.0021 µM | 0.513 µM | 242 |  |  |  | 
36 | COc1ccc(Cc2cn[nH]c2)nc1-c1cccc(OC(F)(F)F)c1 | 0.046 µM | 7.44 µM | 162 |  |  |  | 
37 | COc1ccc(Cn2ncnn2)nc1-c1cccc(OC(F)F)c1 | 0.021 µM | > 10 µM |  |  |  |  | 
38 | COc1ccc(Oc2cn[nH]c2)nc1-c1cccc(OC(F)F)c1 | 1.55 µM | > 10 µM |  |  |  |  | 
39 | FC(F)Oc1ccc(Cc2cn[nH]c2)nc1-c1cccc(OCc2ccccc2)c1 | 0.446 µM | 0.274 µM | 0.61 |  |  |  | 
40 | COc1ccc(Cc2cn[nH]c2)nc1-c1ccc2nonc2c1 | 0.013 µM | 0.73 µM | 57 |  |  |  | 
41 | COc1ccc(Cc2ccncc2)nc1-c1cccc([N+](=O)[O-])c1 |  |  |  | 1.12 µM |  |  | 
42 | FC(F)Oc1ccc(Cn2ccnc2)nc1-c1cccc(OCc2ccccc2)c1 | 0.085 µM | 0.046 µM | 0.54 |  |  |  | 

Row | Structure (SMILES) | IC50 [1] | IC50 [2] | Ratio IC50 [3] | IC50 [4] | IC50 [5] | Ratio IC50 (Homo sapiens) | logIC50 [1]
43 | COc1cccc(-c2nc(Cc3ccc(CCCO)cc3)ccc2OC(F)F)c1 | 0.024 µM | > 10 µM |  |  |  |  | 
44 | COc1ccc(Cc2cnn(C)c2)nc1-c1cccc(OC(F)F)c1 | 0.011 µM | 1.44 µM | 137 |  |  |  | 
45 | COc1ccc(Cc2ccc(CCO)cc2)nc1-c1cccc(OC(F)F)c1 | 0.004 µM | > 10 µM |  |  |  |  | 
46 | Fc1cccc(-c2nc(Oc3cn[nH]c3)ccc2OC(F)F)c1 | 0.07 µM | 3.11 µM | 45 |  |  |  | 
47 | COc1cccc(-c2nc(Cn3cncn3)ccc2OC(F)F)c1 | 0.042 µM | > 10 µM |  |  |  |  | 
48 | Fc1ccc(Cc2cn[nH]c2)nc1-c1cccc(Cl)c1 | 0.744 µM | > 10 µM |  |  |  |  | 
49 | FC(F)Oc1cccc(-c2nc(Cc3ccncc3)ccc2OCc2ccccc2)c1 | 0.61 µM | > 7.76 µM |  |  |  |  | 
50 | COc1ccc(Cn2cccn2)nc1-c1cccc(F)c1 | 5.53 µM | > 10 µM |  |  |  |  | 
51 | COc1cccc(-c2nc(Cn3ncnn3)ccc2OC(F)F)c1 | 0.017 µM | > 10 µM |  |  |  |  | 
52 | COc1ccc(Cn2cnc(C(F)(F)F)n2)nc1-c1cccc(OC(F)F)c1 | 0.785 µM | > 10 µM |  |  |  |  | 
53 | O=[N+]([O-])c1cccc(-c2nc(Cc3cn[nH]c3)ccc2OC(F)F)c1 | 0.00036 µM | 0.091 µM | 254 |  |  |  | 
54 | COc1cccc(-c2nc(C(=O)c3cn[nH]c3)ccc2OC(F)F)c1 | 0.873 µM | 1.93 µM | 2 |  |  |  | 
55 | COc1cccc(-c2nc(Cc3cncnc3)ccc2OC(F)F)c1 | 0.0102 µM | 1.19 µM | 116 |  |  |  | 
56 | COc1ccc(Oc2cn[nH]c2)nc1-c1cccc(Cl)c1 | 0.306 µM | 4.16 µM | 14 |  |  |  | 
57 | COc1ccc(Oc2cn[nH]c2)nc1-c1cccc(F)c1 | 0.836 µM | 4.54 µM | 5 |  |  |  | 
58 | COc1cccc(-c2nc(Nc3cn[nH]c3)ccc2OC(F)F)c1 | 0.658 µM | > 10 µM |  |  |  |  | 
59 | COc1ccc(Nc2cn[nH]c2)nc1-c1cccc(Cl)c1 | 0.468 µM | 3.16 µM | 7 |  |  |  | 
60 | COc1cccc(-c2nc(CNc3cn[nH]c3)ccc2OC(F)F)c1 | 0.53 µM | 2.27 µM | 4 |  |  |  | 
61 | Fc1cccc(-c2nc(Nc3cn[nH]c3)ccc2OC(F)F)c1 | 0.136 µM | 1.75 µM | 13 |  |  |  | 
62 | COc1ccc(Cc2cn[nH]c2)nc1-c1cccc(Cl)c1 | 0.006 µM | 0.923 µM | 154 |  |  |  | 
